Measured values as given in BindingDB's records for doi:10.1021/jm00165a017 (Abbott Laboratories, 1990).

Target: T1, Polyunsaturated fatty acid 5-lipoxygenase (Rattus norvegicus, UniProt P12527)
T1 sequence (P12527 whole entry): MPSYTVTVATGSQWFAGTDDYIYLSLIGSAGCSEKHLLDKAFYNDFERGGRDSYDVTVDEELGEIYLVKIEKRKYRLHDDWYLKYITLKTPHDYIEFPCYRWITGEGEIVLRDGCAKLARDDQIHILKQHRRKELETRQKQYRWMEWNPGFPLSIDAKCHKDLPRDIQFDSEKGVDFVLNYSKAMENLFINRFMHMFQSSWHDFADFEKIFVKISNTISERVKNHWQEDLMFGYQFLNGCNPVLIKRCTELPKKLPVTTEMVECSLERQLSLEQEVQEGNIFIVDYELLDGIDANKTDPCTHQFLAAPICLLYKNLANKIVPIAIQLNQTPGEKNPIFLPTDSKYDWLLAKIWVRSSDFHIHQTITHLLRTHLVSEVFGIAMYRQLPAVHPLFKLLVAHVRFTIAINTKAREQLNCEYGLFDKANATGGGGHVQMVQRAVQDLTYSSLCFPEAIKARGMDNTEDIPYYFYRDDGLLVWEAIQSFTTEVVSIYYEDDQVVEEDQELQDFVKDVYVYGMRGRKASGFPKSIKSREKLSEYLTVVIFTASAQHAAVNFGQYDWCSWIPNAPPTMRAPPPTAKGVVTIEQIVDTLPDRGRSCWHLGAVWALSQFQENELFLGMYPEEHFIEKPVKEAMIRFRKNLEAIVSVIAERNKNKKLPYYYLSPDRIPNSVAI
Assay: In vitro inhibitory activity against 5-lipoxygenase in rat basophilic leukemia cells(RBL-1)
How it was run: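 Enzyme source: sonicated lysate of trypsin-harvested adherent RBL-1 cells (3.0 × 10^7 cells/mL in 10 mM BES, 10 mM PIPES, 1 mM EDTA, pH 6.8), 20000g 20-min supernatant. Compounds in DMSO preincubated with enzyme 20 min at 37 °C in buffer with 0.7 mM CaCl2, 100 mM NaCl. Radiolabelled 5-HETE counted after chromatography, corrected via [3H]5-HETE recovery.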

- IC50: 1500 nM
SMILES: CC(C)Cc1ccc(C(Cc2ccccc2)C(=O)N(C)O)cc1 (stereo unspecified)
